Assay [1] relates to Radical scavenging activity. The experiment in a line: Antioxidant activity assessed as DPPH free radical scavenging activity after 30 mins by spectrophotometry. It is filed as functional. As to conditions: read-out: IC50. (Loss of DPPH colour is used to gauge radical scavenging.)
The test system of assay [2] is Mus musculus. The assay can be described thus: Antiinflammatory activity in CD1 mouse ear dermatitis model assessed as inhibition of Croton oil-induced ear edema at 0.10 umol administered topically per cm'2 of ear measured after induction of dermatitis relative to untreated control. It is filed as functional. The method, boiled down: (§1)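 Male CD-1 mice (28–32 g), anesthetized with ketamine 145 mg/kg i.p.; right ear (about 1 cm2) given 80 μg croton oil in 15 μL acetone, with test substance co-applied in acetone; left ear left untreated. Controls received irritant only. 6 mm punches taken from both ears; edema = weight difference treated minus untreated; % inhibition vs controls. ID50 by graphic interpolation of log dose–effect curves; ANOVA with Dunnett's test.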

The subject of assay [3] is Mus musculus. The assay can be described thus: Antiinflammatory activity in CD1 mouse ear dermatitis model assessed as inhibition of Croton oil-induced ear edema administered topically per cm'2 of ear measured after induction of dermatitis relative to untreated control. Type of assay: functional.
In assay [4] the test system is Mus musculus. The assay can be described thus: Antiinflammatory activity in CD1 mouse ear dermatitis model assessed as inhibition of Croton oil-induced ear edema at 0.04 umol administered topically per cm'2 of ear measured 6 hrs after induction of dermatitis relative to untreated control. Type of assay: functional. Summed up:
as §1

Assay [5] deals with Mus musculus. The experiment in a line: Antiinflammatory activity in CD1 mouse ear dermatitis model assessed as inhibition of Croton oil-induced ear edema at 0.04 umol administered topically per cm'2 of ear measured 12 hrs after induction of dermatitis relative to untreated control. It is filed as functional. The method, boiled down: as §1
The subject of assay [6] is Mus musculus. The assay can be described thus: Antiinflammatory activity in CD1 mouse ear dermatitis model assessed as reduction in AUC of Croton oil-induced ear edema response at 0.04 umol administered topically per cm'2 of ear measured 48 hrs after induction of dermatitis relative to untreated control. It is filed as functional. The method, boiled down: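 Croton oil dermatitis on the right ear of anesthetized male CD-1 mice, with compound co-applied topically in acetone. Ear punch weight difference (treated minus untreated ear) measured at several times up to 48 h.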

Assay [7] has as its system Mus musculus. The assay can be described thus: Antiinflammatory activity in CD1 mouse ear dermatitis model assessed as reduction in leukocyte infiltration-based myeloperoxidase activity at 0.04 umol administered topically per cm'2 of ear measured 3 to 48 hrs post dermatitis induction relative to untreated control. It is filed as functional. Summed up:
(§2)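 Same croton oil ear model in CD-1 mice. The ear punch is homogenized in 0.1 M acetate pH 4.2 with 0.1% HTAB and centrifuged 15000g for 5 min. Supernatant myeloperoxidase is assayed with 2.83 mM TMB plus 0.7 mM H2O2 for 5 min at 25 °C, stopped with acetic acid, A620, duplicates.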

Assay [8] relates to Mus musculus. The experiment in a line: Antiinflammatory effect in CD1 mouse ear dermatitis model assessed as reduction in vascular changes at 0.04 umol administered topically per cm'2 of ear measured after 6 hrs post dermatitis induction relative to control. Type of assay: functional, organism-based. The method, boiled down:
(§3)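 Male CD-1 mice (28–32 g) anesthetized with ketamine 145 mg/kg ip; right ear (about 1 cm2) given 80 μg croton oil in 15 μL acetone with test substance co-applied in acetone; controls irritant only; left ear untreated. Ears fixed in 10% formalin, paraffin-embedded, 10 μm sections stained hematoxylin-eosin or Giemsa, examined by light microscopy at set times after induction.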

In assay [9] the test system is Mus musculus. The assay can be described thus: Antiinflammatory effect in CD1 mouse ear dermatitis model assessed as reduction in cellular changes at 0.04 umol administered topically per cm'2 of ear measured after 6 hrs post dermatitis induction relative to control. Type of assay: functional, organism-based. The method, boiled down: as §3
Assay [10] relates to Mus musculus. The experiment in a line: Antiinflammatory activity in CD1 mouse ear dermatitis model assessed as inhibition of Croton oil-induced ear edema at 0.01 umol administered topically per cm'2 of ear measured after induction of dermatitis relative to untreated control. Type of assay: functional. Summed up:
as §1

Assay [11] has as its system Mus musculus. The assay can be described thus: Antiinflammatory activity in CD1 mouse ear dermatitis model assessed as inhibition of Croton oil-induced ear edema at 0.03 umol administered topically per cm'2 of ear measured after induction of dermatitis relative to untreated control. Type of assay: functional. The method, boiled down:
as §1

Assay [12] deals with Mus musculus. The experiment in a line: Antiinflammatory activity in CD1 mouse ear dermatitis model assessed as reduction in AUC of global leukocyte infiltration-based myeloperoxidase activity at 0.04 umol administered topically per cm'2 of ear measured 3 to 48 hrs post dermatitis induction relative to untreated control. Type of assay: functional. Summed up: as §2
The nature of assay [13]: Inhibition of NFkappaB activity transfected in HEK293 cells pretreated for 1 hr before 6 hrs of LPS challenge by luciferase reporter gene assay. The conditions noted are these: Homo sapiens.
For assay [14], the system named is Mus musculus. The experiment in a line: Antiinflammatory activity in CD1 mouse ear dermatitis model assessed as inhibition of Croton oil-induced ear edema at 0.30 umol administered topically per cm'2 of ear measured after induction of dermatitis relative to untreated control. Type of assay: functional. The method, boiled down: as §1
Assay [15] relates to Mus musculus. The experiment in a line: Antiinflammatory activity in CD1 mouse ear dermatitis model assessed as inhibition of Croton oil-induced ear edema at 1 umol administered topically per cm'2 of ear measured after induction of dermatitis relative to untreated control. It is filed as functional. The method, boiled down:
as §1

The test system of assay [16] is Mus musculus. The assay can be described thus: Antiinflammatory effect in CD1 mouse ear dermatitis model assessed as reduction in vascular changes at 0.4 umol administered topically per cm'2 of ear measured after 6 hrs post dermatitis induction relative to control. Type of assay: functional, organism-based. Summed up:
as §3

Assay [17] concerns Mus musculus. The experiment in a line: Antiinflammatory effect in CD1 mouse ear dermatitis model assessed as reduction in cellular changes at 0.4 umol administered topically per cm'2 of ear measured after 6 hrs post dermatitis induction relative to control. Type of assay: functional, organism-based. The method, boiled down: as §3
The test system of assay [18] is Mus musculus. The assay can be described thus: Antiinflammatory effect in CD1 mouse ear dermatitis model assessed as preservance of mast cell degranulation at 0.4 umol administered topically per cm'2 of ear measured after 6 hrs post dermatitis induction relative to control. It is filed as functional, organism-based. Summed up: as §3
The test system of assay [19] is Mus musculus. The assay can be described thus: Antiinflammatory effect in CD1 mouse ear dermatitis model assessed as reduction in mast cell degranulation at 0.4 umol administered topically per cm'2 of ear measured after 6 hrs post dermatitis induction relative to control. Type of assay: functional, organism-based. Summed up:
as §3

Assay [20] has as its system Mus musculus. The experiment in a line: Antiinflammatory effect in CD1 mouse ear dermatitis model assessed as reduction in leukocyte infiltration-based myeloperoxidase at 0.4 umol administered topically per cm'2 of ear measured after 6 hrs post dermatitis induction relative to control. Type of assay: functional, organism-based. Summed up: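 CD-1 mice, croton oil 80 μg in acetone on right ear with topical test substance; ear punch (6 mm) homogenized in 0.1 M sodium acetate pH 4.2 with 0.1% HTAB, centrifuged 15000g 5 min; supernatant myeloperoxidase measured with TMB (2.83 mM) and 0.7 mM H2O2, 5 min at 25 °C, stopped with acetic acid, A620; duplicates; units = nM TMB oxidized/min.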

The test system of assay [21] is Mus musculus. The experiment in a line: Antiinflammatory effect in CD1 mouse ear dermatitis model assessed as dermal swelling at 0.4 umol administered topically per cm'2 of ear after 9 hrs of post dermatitis induction relative to control. Type of assay: functional, organism-based. The method, boiled down: as §3
Assay [22] has as its system Mus musculus. The assay can be described thus: Antiinflammatory activity in CD1 mouse ear dermatitis model assessed as inhibition of Croton oil-induced ear edema at 0.4 umol administered topically per cm'2 of ear measured 48 hrs after induction of dermatitis relative to untreated control.

Active and inactive are the calls of the source. No cut-off for these calls is given here.

Broadly, the IC50 is the midpoint of a concentration-inhibition curve. Regarding `O=C1O[C@H]([C@@H](O)CO)C(O)=C1O` [ASCORBIC ACID], in assay [1], the IC50 is 24.2 µM.

Consider `C[C@]12CCC(=O)C=C1CC[C@@H]1[C@@H]2[C@@H](O)C[C@@]2(C)[C@H]1CC[C@]2(O)C(=O)CO` [HYDROCORTISONE], for which the “inhibition (INH)” value in the assay with Mus musculus [2] is on record as 77%; in the assay on Mus musculus [4], 79%; with Mus musculus [5], 60%; with Mus musculus [6] it was 69%; in the assay with Mus musculus [7] it was 35%; with Mus musculus [10], 29%. The “inhibition (INH)” value in the assay on Mus musculus [11] is 55%; with Mus musculus [12] it was 51%. In addition, the ID50 in the assay on Mus musculus [3] is reported as 0.03 umol/cm2. Besides, the inhibition result with Mus musculus [8] and in the assay with Mus musculus [9] was “Active” each time.

Consider `C=C1C(=O)O[C@@H]2[C@H]3O[C@]3(C)CC/C=C(\C)CC[C@@H]12`, for which the IC50 in assay [13] is 1.4 µM.

Take `COc1ccc2c(c1)c(CC(=O)O)c(C)n2C(=O)c1ccc(Cl)cc1` [INDOMETHACIN]: the entries for the “inhibition (INH)” value with Mus musculus [2], in the assay on Mus musculus [14] and with Mus musculus [15] were 25%, 51% and 80%, respectively. In addition, in the assay with Mus musculus [3], the ID50 is listed as 0.29 umol/cm2. Besides, the inhibition result in the assay on Mus musculus [16], with Mus musculus [17], in the assay on Mus musculus [18], in the assay with Mus musculus [19] and in the assay with Mus musculus [20] was “Active” in each case. Also, the inhibition result with Mus musculus [21] and in the assay with Mus musculus [22] was “inactive” each time.

For the origin of these results see ChEMBL document CHEMBL2146414, “Lignan derivatives from Krameria lappacea roots inhibit acute inflammation in vivo and pro-inflammatory mediators in vitro” (J Nat Prod, 2011).
